Experimental findings from ChEMBL document CHEMBL1127357, “Synthesis and biochemical evaluation of a series of aminoflavones as potential inhibitors of protein-tyrosine kinases p56lck, EGFr, and p60v-src” (J Med Chem, 1994) are described below.

Experiment [1] deals with Epidermal growth factor receptor (Homo sapiens, UniProt P00533). Briefly: Inhibition of in vitro activity of EGFr enzyme from A431 cells in presence of 5 uM ATP. The format is cell-based, A-431. A digest of the protocol: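 EGFr from human A431 shed membrane vesicles, solubilised in 4% Triton X-100/10% glycerol; 10 μg vesicle protein. Buffer 20 mM HEPES pH 7.4, 15 mM MgCl2, 4 mM MnCl2, 0.02% BSA, 5 μM [32P]ATP, 25 μg Glu:Ala:Tyr (6:3:1) copolymer, 250 ng EGF. 10 min at room temperature; TCA/pyrophosphate quench, filter wash, scintillation counting; autophosphorylation controls included.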
Epidermal growth factor receptor, sequence (P00533 whole entry): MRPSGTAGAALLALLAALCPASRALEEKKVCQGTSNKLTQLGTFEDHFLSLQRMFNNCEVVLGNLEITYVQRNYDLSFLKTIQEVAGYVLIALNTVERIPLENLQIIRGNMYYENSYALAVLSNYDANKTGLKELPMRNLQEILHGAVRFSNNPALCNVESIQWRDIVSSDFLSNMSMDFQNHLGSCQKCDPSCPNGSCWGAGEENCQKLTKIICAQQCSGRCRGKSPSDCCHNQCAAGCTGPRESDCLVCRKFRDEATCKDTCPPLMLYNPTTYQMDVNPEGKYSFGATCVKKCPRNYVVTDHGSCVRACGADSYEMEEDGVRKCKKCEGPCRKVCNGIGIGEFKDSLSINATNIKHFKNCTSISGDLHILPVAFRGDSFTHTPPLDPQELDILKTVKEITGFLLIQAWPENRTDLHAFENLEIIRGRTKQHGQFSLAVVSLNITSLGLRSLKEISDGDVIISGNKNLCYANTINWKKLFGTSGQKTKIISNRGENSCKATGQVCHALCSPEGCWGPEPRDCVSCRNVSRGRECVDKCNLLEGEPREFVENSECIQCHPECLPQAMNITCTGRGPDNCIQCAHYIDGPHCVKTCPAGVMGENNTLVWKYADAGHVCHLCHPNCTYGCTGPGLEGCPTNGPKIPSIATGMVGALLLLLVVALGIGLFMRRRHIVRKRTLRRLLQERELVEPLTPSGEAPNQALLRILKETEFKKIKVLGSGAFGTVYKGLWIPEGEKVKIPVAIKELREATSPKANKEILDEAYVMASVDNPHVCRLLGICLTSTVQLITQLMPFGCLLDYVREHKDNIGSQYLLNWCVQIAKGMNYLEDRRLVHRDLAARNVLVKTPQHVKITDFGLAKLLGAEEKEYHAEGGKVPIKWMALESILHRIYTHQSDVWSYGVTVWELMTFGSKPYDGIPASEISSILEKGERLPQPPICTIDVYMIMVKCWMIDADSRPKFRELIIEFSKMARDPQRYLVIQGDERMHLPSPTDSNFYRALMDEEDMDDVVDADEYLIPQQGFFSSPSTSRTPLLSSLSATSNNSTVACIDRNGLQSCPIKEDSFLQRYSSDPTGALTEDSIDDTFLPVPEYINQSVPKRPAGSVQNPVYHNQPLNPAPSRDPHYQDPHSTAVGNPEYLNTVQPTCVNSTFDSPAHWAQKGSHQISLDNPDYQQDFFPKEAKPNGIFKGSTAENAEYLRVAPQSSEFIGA

Experiment [2] deals with Tyrosine-protein kinase Lck (Bos taurus). Briefly: In vitro inhibition of protein-tyrosine activity of p56lck enzyme in presence of 50 uM ATP.

Usually IC50 stands for the concentration that inhibits the measured activity by half. Regarding `COc1ccc(N)c2oc(-c3ccc(N)cc3)cc(=O)c12`, the half-maximal inhibitory concentration (IC50) in experiment [1] was more than 100 µM.

As to `Nc1ccc(-c2cc(=O)c3c(N)c(O)c(N)cc3o2)cc1`, the half-maximal inhibitory concentration (IC50) in experiment [2] is 18 µM; in experiment [1], more than 100 µM.

Consider `Nc1ccc(-c2cc(=O)c3ccc(O)c(N)c3o2)cc1`, for which the figures for the 50% inhibitory concentration (IC50) in experiment [2] and in experiment [1] were 328 µM and more than 100 µM, respectively.

For the compound `O=c1cc(-c2ccc([N+](=O)[O-])cc2)oc2c([N+](=O)[O-])cc(O)cc12`, the IC50 in experiment [2] is more than 2000 µM.

With `O=c1cc(-c2ccc([N+](=O)[O-])cc2)oc2c([N+](=O)[O-])c(O)ccc12`, the IC50 in experiment [2] was 1880 µM.

For `COc1cc([N+](=O)[O-])c2oc(-c3ccc([N+](=O)[O-])cc3)cc(=O)c2c1`, the IC50 in experiment [2] was more than 2000 µM.

With `O=c1cc(-c2ccc([N+](=O)[O-])cc2)oc2c([N+](=O)[O-])ccc(O)c12`, the IC50 in experiment [2] was more than 2000 µM.

Consider `Nc1cccc(-c2cc(=O)c3c(N)c(O)c(N)cc3o2)c1`, for which the IC50 is 46 µM in experiment [2] and 7.8 µM in experiment [1].

Take `Nc1cccc(-c2cc(=O)c3cc(N)ccc3o2)c1`: the IC50 was 200 µM in experiment [2] and more than 100 µM in experiment [1].

With `Nc1ccc(-c2cc(=O)c3cc(N)ccc3o2)cc1`, the IC50 in experiment [2] came out at 103 µM; in experiment [1], 8.7 µM.

Take `Nc1ccc(-c2cc(=O)c3cccc(N)c3o2)cc1`: the results for the IC50 in experiment [2] and in experiment [1] were 123 µM and more than 100 µM, respectively.

For `Nc1cccc(-c2cc(=O)c3cc(N)c(O)cc3o2)c1`, the IC50 in experiment [2] is 502 µM; in experiment [1] it was more than 100 µM.

With `Nc1ccc(-c2cc(=O)c3cc(N)cc(N)c3o2)cc1`, the concentration for half-maximal inhibition (IC50) in experiment [2] is 106 µM; in experiment [1], more than 100 µM.

For the compound `O=c1cc(-c2ccc([N+](=O)[O-])cc2)oc2cc(O)c([N+](=O)[O-])cc12`, the IC50 in experiment [2] was more than 2000 µM.

As for `Nc1ccc(-c2cc(=O)c3c(O)ccc(N)c3o2)cc1`, the IC50 is 326 µM in experiment [2] and more than 100 µM in experiment [1].

For `COc1ccc([N+](=O)[O-])c2oc(-c3ccc([N+](=O)[O-])cc3)cc(=O)c12`, in experiment [2], the IC50 is more than 2000 µM.

As to `Nc1ccc(-c2cc(=O)c3cc(N)c(O)c(N)c3o2)cc1`, the IC50 is 754 µM in experiment [2] and more than 100 µM in experiment [1].

With `Nc1ccc(-c2cc(=O)c3c(O)c(N)ccc3o2)cc1`, the half-maximal inhibitory concentration (IC50) was 223 µM in experiment [2] and more than 100 µM in experiment [1].

Consider `O=c1cc(-c2ccc([N+](=O)[O-])cc2)oc2c([N+](=O)[O-])cccc12`, for which, in experiment [2], the IC50 was more than 2000 µM.

For the compound `COc1cc(N)c2oc(-c3ccc(N)cc3)cc(=O)c2c1`, the half-maximal inhibitory concentration (IC50) in experiment [2] is 382 µM; in experiment [1] it was more than 100 µM.

Turning to `COc1cc(N)c2oc(-c3cccc(N)c3)cc(=O)c2c1`, the IC50 in experiment [1] was more than 100 µM.

With `Nc1ccc(-c2cc(=O)c3cc(N)c(O)cc3o2)cc1`, the 50% inhibitory concentration (IC50) in experiment [2] stood at 141 µM; in experiment [1] it was 14.1 µM.

For `O=c1cc(-c2ccc([N+](=O)[O-])cc2)oc2ccc([N+](=O)[O-])c(O)c12`, the IC50 in experiment [2] is more than 2000 µM.

For the compound `O=c1cc(-c2ccc([N+](=O)[O-])cc2)oc2ccc([N+](=O)[O-])cc12`, in experiment [2], the concentration for half-maximal inhibition (IC50) is more than 2000 µM.

As to `Nc1ccc(-c2cc(=O)c3cc(O)cc(N)c3o2)cc1`, the IC50 in experiment [2] is 117 µM; in experiment [1], more than 100 µM.
